Data: ChEMBL document CHEMBL4368921, “Discovery of novel simplified isoxazole derivatives of sampangine as potent anti-cryptococcal agents” (2019)
Values after ≈ are worked out from the molar mass of the structure shown. Active and inactive are the calls of the source. The calls are words filed in the database; no cut-off is given here.

What was measured:
[1] = tested on: Cryptococcus neoformans; experiment: Induction of apoptosis in Cryptococcus neoformans var. grubii H99 assessed as necrotic cells at 2 ug/mL after 24 hrs by annexin V-FITC/propidium iodide staining-based flow cytometric analysis (reference value: 0.19%); format: functional
[2] = tested on: Cryptococcus neoformans; experiment: Inhibition of melanin production in Cryptococcus neoformans var. grubii H99 at 16 ug/mL; format: functional, organism-based
How it was run: (§1)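 PBS-washed exponential H99 cells at 1×10^6 cells/mL in RPMI 1640 with drug. Drops placed on L-DOPA (melanin) or urea (urease) medium and incubated at 37 °C. Read-out: black versus white colonies for melanin, red medium for urease.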

[3] = tested on: Cryptococcus neoformans; experiment: Induction of apoptosis in Cryptococcus neoformans var. grubii H99 assessed as early apoptotic cells at 1 ug/mL after 24 hrs by annexin V-FITC/propidium iodide staining-based flow cytometric analysis (reference value: 1.05%); format: functional
[4] = tested on: Cryptococcus neoformans; experiment: Antibiofilm activity against Cryptococcus neoformans var. grubii H99 at 0.062 to 8 ug/mL after 24 hrs by XTT analysis; format: functional, organism-based
How it was run: (§2)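 H99 cells at 1.0×10^6 CFU/mL in RPMI 1640 left to adhere 90 min at 37 °C. Non-adherent cells were removed and the wells washed three times with PBS. Fresh RPMI with drug (0.062-8 µg/mL) or drug-free control was added, then 24 h more at 37 °C. Formation rate by XTT reduction. Means ± SD of three independent experiments; ANOVA and t-test.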

[5] = tested on: Cryptococcus neoformans; experiment: Induction of apoptosis in Cryptococcus neoformans var. grubii H99 assessed as necrotic cells at 0.5 ug/mL after 24 hrs by annexin V-FITC/propidium iodide staining-based flow cytometric analysis (reference value: 0.19%); format: functional
[6] = tested on: Cryptococcus neoformans; experiment: Antifungal activity against Cryptococcus neoformans var. grubii H99 after 48 hrs by serial dilution method; format: functional
How it was run: (§3)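 Broth serial dilution per NCCLS. Medium was RPMI 1640 buffered with 0.165M MOPS, NaHCO3 (0.2%) and NaOH (0.27%). Strains were pre-grown in YPD at 30 °C with shaking. Inoculum 10³ CFU/mL; compounds in DMSO. Plates incubated at 35 °C for 48 h. MIC80 is the concentration giving 80% inhibition.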

[7] = tested on: Candida albicans; experiment: Antifungal activity against Candida albicans SC5314 after 48 hrs by serial dilution method; format: functional; details: SC5314, 48 h; how it was run: as §3
[8] = tested on: Cryptococcus neoformans; experiment: Induction of apoptosis in Cryptococcus neoformans var. grubii H99 assessed as early apoptotic cells at 2 ug/mL after 24 hrs by annexin V-FITC/propidium iodide staining-based flow cytometric analysis (reference value: 1.05%); format: functional
[9] = tested on: Cryptococcus neoformans; experiment: Fungistatic activity against Cryptococcus neoformans var. grubii H99 at 0.25 ug/mL up to 48 hrs by time-growth curve assay; format: functional, organism-based
[10] = tested on: Cryptococcus neoformans; experiment: Cell cycle arrest in Cryptococcus neoformans var. grubii H99 assessed as accumulation of cells at G1 phase at 2 ug/mL after 24 hrs by propidium iodide staining-based flow cytometric analysis (reference value: 12.24%); format: functional
How it was run: (§4)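 Exponential H99 cells washed three times with PBS and set at 5×10^5 cells/mL in RPMI 1640. Dosed 0.5, 1 or 2 µg/mL and shaken (200 rpm) at 30 °C for 24 h. Walls digested 1 h at 30 °C in PBS with 0.24% snailase, then fixed overnight in 70% ethanol. Stained with 50 µg/mL PI, 4 °C, 30 min; ~1×10^6 cells read by flow cytometry.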

[11] = tested on: Cryptococcus neoformans; experiment: Fungistatic activity against Cryptococcus neoformans var. grubii H99 up to 48 hrs by time-growth curve assay; format: functional, organism-based
How it was run: (§5)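 Exponential H99 cells at 2×10^6 cells/mL in 5 mL RPMI 1640 with drug (0.062-1 µg/mL) or DMSO control. Shaken at 200 rpm, 30 °C. Cells counted at 0, 3, 6, 9, 12, 24 and 48 h. Three independent experiments.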

[12] = tested on: Cryptococcus neoformans; experiment: Antifungal activity against Cryptococcus neoformans var. grubii ATCC 34877 after 48 hrs by serial dilution method; format: functional; details: var. grubii ATCC 34877, 48 h; how it was run: as §3
[13] = tested on: Cryptococcus neoformans; experiment: Induction of apoptosis in Cryptococcus neoformans var. grubii H99 assessed as early apoptotic cells at 0.5 ug/mL after 24 hrs by annexin V-FITC/propidium iodide staining-based flow cytometric analysis (reference value: 1.05%); format: functional
[14] = tested on: Cryptococcus neoformans; experiment: Cell cycle arrest in Cryptococcus neoformans var. grubii H99 assessed as accumulation of cells at G1 phase at 1 ug/mL after 24 hrs by propidium iodide staining-based flow cytometric analysis (reference value: 12.24%); format: functional; how it was run: as §4
[15] = tested on: Cryptococcus neoformans; experiment: Induction of apoptosis in Cryptococcus neoformans var. grubii H99 assessed as late apoptotic cells at 0.5 ug/mL after 24 hrs by annexin V-FITC/propidium iodide staining-based flow cytometric analysis (reference value: 0.15%); format: functional
[16] = tested on: Cryptococcus neoformans; experiment: Induction of apoptosis in Cryptococcus neoformans var. grubii H99 assessed as late apoptotic cells at 2 ug/mL after 24 hrs by annexin V-FITC/propidium iodide staining-based flow cytometric analysis (reference value: 0.15%); format: functional
[17] = tested on: Cryptococcus gattii; experiment: Antifungal activity against Cryptococcus gattii ATCC 14116 after 48 hrs by serial dilution method; details: ATCC 14116, 48 h
[18] = tested on: Cryptococcus neoformans; experiment: Induction of apoptosis in Cryptococcus neoformans var. grubii H99 assessed as necrotic cells at 1 ug/mL after 24 hrs by annexin V-FITC/propidium iodide staining-based flow cytometric analysis (reference value: 0.19%); format: functional
[19] = tested on: Cryptococcus neoformans; experiment: Antibiofilm activity against Cryptococcus neoformans var. grubii H99 at 0.062 ug/mL after 24 hrs by XTT analysis relative to control; format: functional; how it was run: as §2
[20] = tested on: Cryptococcus neoformans; experiment: Fungistatic activity against Cryptococcus neoformans var. grubii H99 assessed as inhibition of cell growth at 1 ug/mL up to 48 hrs by time-growth curve assay; format: functional; details: read-out: GI; how it was run: as §5
[21] = tested on: Cryptococcus neoformans; experiment: Cell cycle arrest in Cryptococcus neoformans var. grubii H99 assessed as accumulation of cells at G1 phase at 0.5 ug/mL after 24 hrs by propidium iodide staining-based flow cytometric analysis (reference value: 12.24%); format: functional; how it was run: as §4
[22] = tested on: Cryptococcus neoformans; experiment: Induction of apoptosis in Cryptococcus neoformans var. grubii H99 assessed as late apoptotic cells at 1 ug/mL after 24 hrs by annexin V-FITC/propidium iodide staining-based flow cytometric analysis (reference value: 0.15%); format: functional
[23] = tested on: Cryptococcus neoformans; experiment: Cell cycle arrest in Cryptococcus neoformans var. grubii H99 assessed as decrease in cells at S phase at 0.5 to 2 ug/mL after 24 hrs by propidium iodide staining-based flow cytometric analysis; format: functional, organism-based; how it was run: as §4
[24] = tested on: Cryptococcus neoformans; experiment: Inhibition of urease production in Cryptococcus neoformans var. grubii H99 at 64 ug/mL; format: functional, organism-based; how it was run: as §1
[25] = tested on: Cryptococcus neoformans; experiment: Fungicidal activity against Cryptococcus neoformans var. grubii H99 at 2 ug/mL after 48 hrs by time-kill assay; format: functional, organism-based
How it was run: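 Time-kill: PBS-washed exponential H99 cells at 2×10^6 cells/mL in 5 mL RPMI 1640 with drug, shaken (200 rpm) at 30 °C. Samples taken at 0, 6, 12, 24 and 48 h, diluted and plated on SDA. CFU counted after 48 h at 30 °C.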

[26] = tested on: Cryptococcus neoformans; experiment: Fungicidal activity against Cryptococcus neoformans var. grubii H99 at 16 ug/mL after 48 hrs by time-kill assay; format: functional, organism-based
How it was run: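 Exponential-phase H99 cells were washed three times in PBS and resuspended in RPMI 1640 at 2×10^6 cells/mL. After drug was added, cultures were shaken at 200 rpm and 30 °C. Samples were taken at 0, 6, 12, 24 and 48 h, diluted, and plated on SDA agar. Viable counts were read after 48 h at 30 °C.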

[27] = tested on: Cryptococcus neoformans; experiment: Fungistatic activity against Cryptococcus neoformans var. grubii H99 at 16 ug/mL up to 48 hrs by time-growth curve assay; format: functional, organism-based
How it was run: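 Exponential-phase H99 cells were resuspended in fresh RPMI 1640 at 2×10^6 cells/mL, drug was added, and cultures were shaken at 200 rpm and 30 °C. Aliquots were removed and counted at 0, 3, 6, 9, 12, 24 and 48 h. The control received DMSO. Three independent experiments were run.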

CCc1noc2c1C(=O)c1sccc1C2=O
Activity [1]: 0.32%
inhibition [2]: Active
Activity [3]: 39.23%
Activity [4]: Active
Activity [5]: 1.35%
MIC80 [6]: 0.031 µg/mL (≈ 0.133 µM)
MIC80 [7]: 2 µg/mL (≈ 8.57 µM)
Activity [8]: 50.7%
Activity [9]: Active
Activity [10]: 48.61%
Activity [11]: Dose-dependent effect
MIC80 [12]: 0.12 µg/mL (≈ 0.514 µM)
Activity [13]: 20.49%
Activity [14]: 49.14%
Activity [15]: 3.33%
Activity [16]: 6.78%
MIC80 [17]: 0.25 µg/mL (≈ 1.07 µM)
Activity [18]: 0.51%
Activity [19]: >80%
inhibition of growth at 1 µg/mL [20]: 100%
Activity [21]: 50.21%
Activity [22]: 5.39%
Activity [23]: Active
inhibition [24]: Active
Activity [25]: Active

O=C1c2ccsc2C(=O)c2c(-c3ccsc3)noc21
MIC80 [6]: 1 µg/mL (≈ 3.48 µM)
MIC80 [7]: > 64 µg/mL

O=C1c2ccsc2C(=O)c2c(-c3ccccc3Br)noc21
MIC80 [6]: 0.25 µg/mL (≈ 0.694 µM)
MIC80 [7]: > 64 µg/mL

C[C@@H]1[C@H](O)[C@@H](C)/C=C/C=C/C=C/C=C/C=C/C=C/C=C/[C@H](O[C@@H]2O[C@H](C)[C@@H](O)[C@H](N)[C@@H]2O)C[C@@H]2O[C@](O)(C[C@@H](O)C[C@@H](O)[C@H](O)CC[C@@H](O)C[C@@H](O)CC(=O)O[C@H]1C)C[C@H](O)[C@H]2C(=O)O
Activity [4]: Active

O=C1c2ccsc2C(=O)c2c(-c3cccc(Br)c3)noc21
MIC80 [6]: > 64 µg/mL
MIC80 [7]: > 64 µg/mL

COc1ccccc1-c1noc2c1C(=O)c1sccc1C2=O
MIC80 [6]: 0.5 µg/mL (≈ 1.61 µM)
MIC80 [7]: > 64 µg/mL

Cn1cccc1-c1noc2c1C(=O)c1sccc1C2=O
MIC80 [6]: 4 µg/mL (≈ 14.1 µM)
MIC80 [7]: 16 µg/mL (≈ 56.3 µM)

COCc1noc2c1C(=O)c1sccc1C2=O
MIC80 [6]: 0.25 µg/mL (≈ 1 µM)
MIC80 [7]: 8 µg/mL (≈ 32.1 µM)
MIC80 [12]: 0.25 µg/mL (≈ 1 µM)
MIC80 [17]: 0.5 µg/mL (≈ 2.01 µM)

COc1ccc(-c2noc3c2C(=O)c2sccc2C3=O)cc1
MIC80 [6]: 1 µg/mL (≈ 3.21 µM)
MIC80 [7]: > 64 µg/mL

O=C1c2ccsc2C(=O)c2c(-c3cccc(Cl)c3)noc21
MIC80 [6]: > 64 µg/mL
MIC80 [7]: > 64 µg/mL

OC(Cn1cncn1)(Cn1cncn1)c1ccc(F)cc1F [FLUCONAZOLE]
MIC80 [6]: 2 µg/mL (≈ 6.53 µM)
MIC80 [7]: 0.25 µg/mL (≈ 0.816 µM)
MIC80 [12]: 8 µg/mL (≈ 26.1 µM)
MIC80 [17]: 8 µg/mL (≈ 26.1 µM)
Activity [26]: inactive
Activity [27]: Active
